Experimental data taken from ChEMBL document CHEMBL3045798, “Toxic reactivity of wheat (Triticum aestivum) plants to herbicide isoproturon” (J Agric Food Chem, 2008).
Converted amounts (≈) assume the structure as drawn.

Experiments:
Triticum aestivum [1] = test: Reduction in CAT isoforms activity in leaves of Triticum aestivum cv. Ning 13 (wheat) seedlings grown on soils containing compound at 2 to 20 mg/kg for 10 days by PAGE method assay relative to untreated control; type: ADME, organism-based; design: dose 2-20 mg/kg; details: in vivo, 240 h
How it was run: (§1)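 Native PAGE, 5% stacking/10% separating gel, run at 4 °C (10 mA, then 15 mA), of tissue extracts from seedlings grown 10 days in soil at 0, 2, 3.5, 5, 10, 20 mg/kg. CAT bands: gel soaked in water 15 min, then 0.03% H2O2 25 min, washed, stained with 1% potassium ferricyanide plus 1% ferric chloride.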

Triticum aestivum [2] = test: Reduction in CAT isoforms activity in roots of Triticum aestivum cv. Ning 13 (wheat) seedlings grown on soils containing compound at 10 to 20 mg/kg for 10 days by PAGE method assay relative to untreated control; type: ADME, organism-based; design: dose 10-20 mg/kg; details: in vivo, 240 h; how it was run: as §1
Triticum aestivum [3] = test: Increase in CAT isoforms activity in roots of Triticum aestivum cv. Ning 13 (wheat) seedlings grown on soils containing compound at 2 to 5 mg/kg for 10 days by PAGE method assay relative to untreated control; type: ADME, organism-based; design: dose 2-5 mg/kg; details: in vivo, 240 h; how it was run: as §1
Triticum aestivum [4] = test: Increase in POD isoforms 1 to 5 activity in roots of Triticum aestivum cv. Ning 13 (wheat) seedlings grown on soils containing compound at 3.5 to 10 mg/kg for 10 days by PAGE method assay relative to untreated control; type: ADME, organism-based; design: dose 3.5-10 mg/kg; details: in vivo, 240 h
Triticum aestivum [5] = test: Reduction in SOD activity in shoots of Triticum aestivum cv. Ning 13 (wheat) seedlings grown on soils containing compound at 10 to 20 mg/kg for 10 days by PAGE method assay relative to untreated control; type: ADME, organism-based; design: dose 10-20 mg/kg; details: in vivo, 240 h
Triticum aestivum [6] = test: Reduction in SOD activity in roots of Triticum aestivum cv. Ning 13 (wheat) seedlings grown on soils containing compound at 10 to 20 mg/kg for 10 days by PAGE method assay relative to untreated control; type: ADME, organism-based; design: dose 10-20 mg/kg; details: in vivo, 240 h
Triticum aestivum [7] = test: Increase in SOD activity in shoots of Triticum aestivum cv. Ning 13 (wheat) seedlings grown on soils containing compound at 2 to 10 mg/kg for 10 days by PAGE method assay relative to untreated control; type: ADME, organism-based; design: dose 2-10 mg/kg; details: in vivo, 240 h
Triticum aestivum [8] = test: Increase in SOD activity in roots of Triticum aestivum cv. Ning 13 (wheat) seedings grown on soils containing compound at 2 to 10 mg/kg for 10 days by PAGE method assay relative to untreated control; type: ADME, organism-based; design: dose 2-10 mg/kg; details: in vivo, 240 h
Triticum aestivum [9] = test: Reduction in APX activity in roots of Triticum aestivum cv. Ning 13 (wheat) seedlings grown on soils containing compound at 20 mg/kg for 10 days relative to untreated control; type: ADME, organism-based; design: dose 20 mg/kg; details: in vivo, 240 h
Triticum aestivum [10] = test: Reduction in APX activity in leaves of Triticum aestivum cv. Ning 13 (wheat) seedlings grown on soils containing compound at 20 mg/kg for 10 days relative to untreated control; type: ADME, organism-based; design: dose 20 mg/kg; details: in vivo, 240 h
Triticum aestivum [11] = test: Increase in APX activity in roots of Triticum aestivum cv. Ning 13 (wheat) seedlings grown on soils containing compound at 5 to 10 mg/kg for 10 days relative to untreated control; type: ADME, organism-based; design: dose 5-10 mg/kg; details: in vivo, 240 h
Triticum aestivum [12] = test: Increase in APX activity in leaves of Triticum aestivum cv. Ning 13 (wheat) seedlings grown on soils containing compound at 5 to 10 mg/kg for 10 days relative to untreated control; type: ADME, organism-based; design: dose 5-10 mg/kg; details: in vivo, 240 h
Triticum aestivum [13] = test: Reduction in CAT activity in leaves of Triticum aestivum cv. Ning 13 (wheat) seedlings grown on soils containing compound at 2 to 20 mg/kg for 10 days by H2O2 consumption assay relative to untreated control; type: ADME, organism-based; design: dose 2-20 mg/kg; details: in vivo, 240 h
Triticum aestivum [14] = test: Reduction in CAT activity in roots of Triticum aestivum cv. Ning 13 (wheat) seedlings grown on soils containing compound at 10 to 20 mg/kg for 10 days by H2O2 consumption assay relative to untreated control; type: ADME, organism-based; design: dose 10-20 mg/kg; details: in vivo, 240 h
Triticum aestivum [15] = test: Induction of changes in GST activity in leaves of Triticum aestivum cv. Ning 13 (wheat) seedlings grown on soils containing compound at 2 to 20 mg/kg for 10 days by CDNB dye based assay relative to untreated control; type: organism-based; design: dose 2-20 mg/kg; details: in vivo, 240 h
Triticum aestivum [16] = test: Induction of changes in GST activity in roots of Triticum aestivum cv. Ning 13 (wheat) seedlings grown on soils containing compound at 2 to 20 mg/kg for 10 days by CDNB dye based assay relative to untreated control; type: organism-based; design: dose 2-20 mg/kg; details: in vivo, 240 h
How it was run: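 Tissue extract from 10-day seedlings in soil with 0–20 mg/kg. Reaction: 100 mM potassium phosphate pH 7, 1 mM GSH, 1 mM CDNB (final; added last to start). Absorbance increase at 340 nm tracked over 15 min. Mean ± SD, n = 3.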

Triticum aestivum [17] = test: Reduction in POD activity in roots of Triticum aestivum cv. Ning 13 (wheat) seedlings grown on soils containing compound at 20 mg/kg for 10 days by guaiacol oxidation relative to untreated control; type: ADME, organism-based; design: dose 20 mg/kg; details: in vivo, 240 h
How it was run: (§2)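 Crude leaf or root extract (Tris-HCl pH 7.8, EDTA, PVP; 15000g) from seedlings grown 10 days in soil with 0–20 mg/kg herbicide. Guaiacol oxidation read at 470 nm for 1 min in 100 mM potassium phosphate pH 7.0, 20 mM guaiacol, 10 mM H2O2. Mean ± SD, n = 3.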

Triticum aestivum [18] = test: Reduction in POD activity in leaves of Triticum aestivum cv. Ning 13 (wheat) seedlings grown on soils containing compound at 20 mg/kg for 10 days by guaiacol oxidation relative to untreated control; type: ADME, organism-based; design: dose 20 mg/kg; details: in vivo, 240 h; how it was run: as §2
Triticum aestivum [19] = test: Increase in POD activity in roots of Triticum aestivum cv. Ning 13 (wheat) seedlings grown on soils containing compound at 5 to 10 mg/kg for 10 days by guaiacol oxidation relative to untreated control; type: ADME, organism-based; design: dose 5-10 mg/kg; details: in vivo, 240 h; how it was run: as §2
Triticum aestivum [20] = test: Increase in POD activity in leaves of Triticum aestivum cv. Ning 13 (wheat) seedlings grown on soils containing compound at 5 to 10 mg/kg for 10 days by guaiacol oxidation relative to untreated control; type: ADME, organism-based; design: dose 5-10 mg/kg; details: in vivo, 240 h; how it was run: as §2
Triticum aestivum [21] = test: Increase in CAT activity in roots of Triticum aestivum cv. Ning 13 (wheat) seedlings grown on soils containing compound at 2 to 5 mg/kg for 10 days by H2O2 consumption assay relative to untreated control; type: ADME, organism-based; design: dose 2-5 mg/kg; details: in vivo, 240 h
Triticum aestivum [22] = test: Reduction in SOD activity in roots of Triticum aestivum cv. Ning 13 (wheat) seedlings grown on soils containing compound at 10 to 20 mg/kg for 10 days by NBT dye reduction assay relative to untreated control; type: ADME, organism-based; design: dose 10-20 mg/kg; details: in vivo, 240 h
How it was run: (§3)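 Root crude extract from 10-day seedlings in soil at 0–20 mg/kg. Inhibition of NBT photoreduction in 50 mM phosphate pH 7.8 with 10 mM methionine and riboflavin, read at 560 nm. One unit inhibits NBT photoreduction to formazan by 50%. Mean ± SD, n = 3.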

Triticum aestivum [23] = test: Increase in SOD activity in roots of Triticum aestivum cv. Ning 13 (wheat) seedlings grown on soils containing compound at 2 to 10 mg/kg for 10 days by NBT dye reduction assay relative to untreated control; type: ADME, organism-based; design: dose 2-10 mg/kg; details: in vivo, 240 h; how it was run: as §3
Triticum aestivum [24] = test: Induction of lipid peroxidation in Triticum aestivum cv. Ning 13 (wheat) seedlings assessed as increase in TBARS level in roots grown on soils containing compound at 2 to 20 mg/kg for 10 days relative to untreated control; type: organism-based; design: dose 2-20 mg/kg; details: in vivo, 240 h
How it was run: (§4)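 Seedlings grown 10 days in soil at 0–20 mg/kg. Frozen tissue (0.5 g) ground in 0.1% TCA, spun; supernatant heated 30 min in boiling water with 0.5% TBA in 20% TCA. A532 minus A600 read; TBARS calculated with ε 155 mM-1 cm-1. Mean ± SD, n = 3.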

Triticum aestivum [25] = test: Induction of lipid peroxidation in Triticum aestivum cv. Ning 13 (wheat) seedlings assessed as increase in TBARS level in leaves grown on soils containing compound at 10 mg/kg for 10 days relative to untreated control; type: organism-based; design: dose 10 mg/kg; details: in vivo, 240 h
How it was run: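 Wheat seeds surface-sterilized (5% hypochlorite, 10 min), germinated 8 h at 25 °C, sown in sieved field soil spiked with herbicide (0–20 mg/kg), watered to 60–70% water content, grown 10 days (12 h photoperiod, 25/20 °C). Fresh leaf (0.5 g) ground in 0.1% TCA, supernatant boiled 30 min with 0.5% TBA in 20% TCA; A532 minus A600, ε 155 mM-1 cm-1; n=3.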

Triticum aestivum [26] = test: Induction of lipid peroxidation in Triticum aestivum cv. Ning 13 (wheat) seedlings assessed as increase in TBARS level in leaves grown on soils containing compound for 10 days relative to untreated control; type: organism-based; details: in vivo, 240 h; how it was run: as §4
Triticum aestivum [27] = test: Toxicity in Triticum aestivum cv. Ning 13 (wheat) seedlings assessed as reduction in chlorophyll content in leaves grown on soils containing compound at 2 mg/kg for 10 days relative to untreated control; type: organism-based; design: dose 2 mg/kg; scale not given: the % may be the effect or the level left; details: in vivo, 240 h
How it was run: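 Fresh leaf (0.1 g) from 10-day seedlings in spiked soil extracted in 80% acetone (pH 7.8, phosphate), spun 500g 10 min. Total chlorophyll calculated spectrophotometrically. Mean ± SD, n = 3.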

Triticum aestivum [28] = test: Toxicity in Triticum aestivum cv. Ning 13 (wheat) seedlings assessed as reduction in shoot elongation grown on soils containing compound at 20 mg/kg for 10 days relative to untreated control; type: organism-based; design: dose 20 mg/kg; scale not given: the % may be the effect or the level left; details: in vivo, 240 h
How it was run: (§5)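 Surface-sterilized seeds germinated 8 h at 25 °C, then grown 10 days (third leaf) in soil at 0, 2, 3.5, 5, 10, 20 mg/kg, watered to 60–70% water content, 12 h photoperiod, 300 µmol photons m-2 s-1, 25/20 °C. Elongation measured; dry mass after 70 °C for 72 h. Mean ± SD, n = 3.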

Triticum aestivum [29] = test: Toxicity in Triticum aestivum cv. Ning 13 (wheat) seedlings assessed as reduction in root length grown on soils containing compound at 20 mg/kg for 10 days relative to untreated control; type: organism-based; design: dose 20 mg/kg; scale not given: the % may be the effect or the level left; details: in vivo, 240 h; how it was run: as §5
Triticum aestivum [30] = test: Toxicity in Triticum aestivum cv. Ning 13 (wheat) seedlings assessed as inhibition of shoot growth measured as dry weight grown on soils containing compound at 2 to 20 mg/kg for 10 days; type: organism-based; design: dose 2-20 mg/kg; details: in vivo, 240 h; how it was run: as §5
[31] = Solubility in water at 20 degC; type: physicochemical

Structure (SMILES): CC(C)c1ccc(NC(=O)N(C)C)cc1 [ISOPROTURON]
- Activity (Triticum aestivum [1]): Dose-dependent effect
- Activity (Triticum aestivum [2]): Toxic
- Activity (Triticum aestivum [3]): Toxic
- Activity (Triticum aestivum [4]): Toxic
- Activity (Triticum aestivum [5]): Toxic
- Activity (Triticum aestivum [6]): Toxic
- Activity (Triticum aestivum [7]): Toxic
- Activity (Triticum aestivum [8]): Toxic
- Activity (Triticum aestivum [9]): Toxic
- Activity (Triticum aestivum [10]): Toxic
- Activity (Triticum aestivum [11]): Toxic
- Activity (Triticum aestivum [12]): Toxic
- Activity (Triticum aestivum [13]): Dose-dependent effect
- Activity (Triticum aestivum [14]): Toxic
- Activity (Triticum aestivum [15]): Toxic
- Activity (Triticum aestivum [16]): Toxic
- Activity (Triticum aestivum [17]): Toxic
- Activity (Triticum aestivum [18]): Toxic
- Activity (Triticum aestivum [19]): Toxic
- Activity (Triticum aestivum [20]): Toxic
- Activity (Triticum aestivum [21]): Toxic
- Activity (Triticum aestivum [22]): Toxic
- Activity (Triticum aestivum [23]): Dose-dependent effect
- Activity (Triticum aestivum [24]): Non-toxic
- fold change (FC) (Triticum aestivum [25]): > 2
- Activity (Triticum aestivum [26]): Dose-dependent effect
- Activity (Triticum aestivum [27]): 11%
- Activity (Triticum aestivum [28]): 32%
- Activity (Triticum aestivum [29]): 44%
- Activity (Triticum aestivum [30]): Toxic
- solubility [31]: 55 µg/mL (≈ 267 µM)
